The RNAGym collection of RNA variant scans (doi:10.1126/science.aae0568)
Variants at the floor of the assay were thinned out.

B1: tRNA (parent)
chain: GUUCCGUUGGCGUAAUGGUAACGCGUCUCCCUCCUAAGGAGAAGACUGCGGGUUCGAGUCCCGUACGGAACG

Variants of: B1
Test: yeast fitness relative to wild type (ratio to wild type); higher = fitter; tRNA-Arg(CCU), competitive growth, 37 C, YPD
In short: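 Variants of the tRNA-Arg(CCU) gene, chemically synthesised with a 3% per-site mutation rate at 69 sites, were placed at the native genomic locus in Saccharomyces cerevisiae. The pooled strains were competed in YPD at 37°C for 24 hours in six parallel replicates. Gene amplicons from the start population and from each end population were read by 100-nucleotide paired-end sequencing. Darwinian fitness relative to wild type came from changes in genotype frequencies; genotypes needed ≥ 100 starting reads, and estimates < 0.5 were set to 0.5.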

| Variant | yeast fitness |
| --- | --- |
| GUUCCGUUGGCGUAAUGGUAACGCGUCUCCCUCCUAACGAGAAGACUGCGGGUUCGAGUCCCGAACGAAACG [G38C U64A G68A] | ≤ 0.5 |
| GUUCCGUUGGCGUAAUGGUAACGCGUCUCCCUCCUAACGAGAAGACUGCGGGUUCGAGUCCCGCACGGAACG [G38C U64C] | 0.803 |
| GUUCCGUUGGCGUAAUGGUAACGCGUCUCCCUCCUAAUGAGAAGACUGCGGGUUCGAGUCCCGUACGGAACG [G38U] | 1.01 |
| GUUCCGUUGGCGUAAUGGUAACGCGUCUCCCUCCUAAUGAGAAGACUGCGGGUUCGAGUCCCGUGCGGAACG [G38U A65G] | 0.802 |
| GUUCCGUUGGCGUAAUGGUAACGCGUCUCCCUCCUAAUGAGAAGACUACGGGUUCGAGUCCCGUACGGAUCG [G38U G48A A70U] | 0.652 |
| GUUCCGUUGGCGUAAUGGUAACGCGUCUCCCUCCUAAGAAGUAGACUGCGGGUUCGAGUCCCGUACGGAACG [G39A A42U] | 0.767 |
| GUUCCGUUGGCGUAAUGGUAACGCGUCUCCCUCCUAAGAAGACGACUGCGGGUUCGAGUCCCGUACGGAACG [G39A A43C] | 0.796 |
| GUUCCGUUGGCGUAAUGGUAACGCGUCUCCCUCCUAAGAAGAAGCCUGCGGGUUCGAGUCCCGUACGGAACG [G39A A45C] | 1.03 |
| GUUCCGUUGGCGUAAUGGUAACGCGUCUCCCUCCUAAGAAGAAGCCUGCGGGUUCGAGUCCCGUACGGCACG [G39A A45C A69C] | 0.804 |
| GUUCCGUUGGCGUAAUGGUAACGCGUCUCCCUCCUAAGAAGAAGACUGCGGGUUCGAGUCCCGUUCGGAACG [G39A A65U] | 0.791 |
| GUUCCGUUGGCGUAAUGGUAACGCGUCUCCCUCCUAAGAAGAAGAAUGCGGGUUCGAGUGUCGUACGGAACG [G39A C46A C60G C61U] | 0.512 |
| GUUCCGUUGGCGUAAUGGUAACGCGUCUCCCUCCUAAGAAGAAGACUGUGGGUUCGAGUCCCGUACGGAACG [G39A C49U] | 0.842 |
| GUUCCGUUGGCGUAAUGGUAACGCGUCUCCCUCCUAAGAAGAAGACUGCGGGUUCGAGUCCCGUAUGGAACG [G39A C66U] | 0.797 |
| GUUCCGUUGGCGUAAUGGUAACGCGUCUCCCUCCUAAGAAGAAAACUGCAGGUUCGAGUCCCCUACGGAACG [G39A G44A G50A G63C] | ≤ 0.5 |
| GUUCCGUUGGCGUAAUGGUAACGCGUCUCCCUCCUAAGAAGAAGACUACGGGUUCGUGUCCCGUACGGAACG [G39A G48A A57U] | ≤ 0.5 |
| GUUCCGUUGGCGUAAUGGUAACGCGUCUCCCUCCUAAGAAGAAGACUGCAGGUUCGAGUCCCGUAUGGAACG [G39A G50A C66U] | ≤ 0.5 |
| GUUCCGUUGGCGUAAUGGUAACGCGUCUCCCUCCUAAGAAGAAGACUGCGAGAUCGAGUCCCCUACGGAACG [G39A G51A U53A G63C] | ≤ 0.5 |
| GUUCCGUUGGCGUAAUGGUAACGCGUCUCCCUCCUAAGAAGAAGACUGCGGAUUCGAGUCCCGUACGGAACG [G39A G52A] | 0.759 |
| GUUCCGUUGGCGUAAUGGUAACGCGUCUCCCUCCUAAGAAGAAGACUGCGGGUUCGACUCCCGUACGGUACG [G39A G58C A69U] | 0.773 |

| Variant | yeast fitness |
| --- | --- |
| GUUCCGUUGGCGUAAUGGUAACGCGUCUCCCUCCUAAGAAGAAGACUGCGGGUUCGAGUCCCAUACGGAACG [G39A G63A] | 0.945 |
| GUUCCGUUGGCGUAAUGGUAACGCGUCUCCCUCCUAAGAAGAAGACUGCGGGUUCGAGUCCCGUACAGAACG [G39A G67A] | 0.769 |
| GUUCCGUUGGCGUAAUGGUAACGCGUCUCCCUCCUAAGAAGAAGACAGUGGGUACGAGUCCCGUACGGAACG [G39A U47A C49U U54A] | ≤ 0.5 |
| GUUCCGUUGGCGUAAUGGUAACGCGUCUCCCUCCUAAGAAGAAGACUGCGGGAUCGAGUCCGGUAUGGAACG [G39A U53A C62G C66U] | ≤ 0.5 |
| GUUCCGUUGGCGUAAUGGUAACGCGUCUCCCUCCUAAGAAGAAGACUGCGGGUCCGAGUCCCGUACGGAACG [G39A U54C] | 0.945 |
| GUUCCGUUGGCGUAAUGGUAACGCGUCUCCCUCCUAAGCAGGAGACUGCGGGUUCGAGUCCCGUACGGAACG [G39C A42G] | 0.653 |
| GUUCCGUUGGCGUAAUGGUAACGCGUCUCCCUCCUAAGCAGUAGACUGCGGGUUCGAGUGCUGUACCGAACG [G39C A42U C60G C62U G67C] | ≤ 0.5 |
| GUUCCGUUGGCGUAAUGGUAACGCGUCUCCCUCCUAAGCAGAGCUCUGGGGGUUCGAGUCCCGUACCGAACG [G39C A43G G44C A45U C49G G67C] | 0.558 |
| GUUCCGUUGGCGUAAUGGUAACGCGUCUCCCUCCUAAGCAGAUGACUGCGGGUUCGAGUCCCGUACGGUACG [G39C A43U A69U] | 0.736 |
| GUUCCGUUGGCGUAAUGGUAACGCGUCUCCCUCCUAAGCAGAAGACUGCGGGUUCGGGUCCCGUACGGAACG [G39C A57G] | 0.705 |
| GUUCCGUUGGCGUAAUGGUAACGCGUCUCCCUCCUAAGCAGAAGACUGCGGGUUCGUGUCCCGUACGGAACG [G39C A57U] | 0.682 |
| GUUCCGUUGGCGUAAUGGUAACGCGUCUCCCUCCUAAGCAGAAGAAUGCGGGUUCGAGUGCCGUACGGAACG [G39C C46A C60G] | ≤ 0.5 |
| GUUCCGUUGGCGUAAUGGUAACGCGUCUCCCUCCUAAGCAGAAGAUUGCGGGUUCGAGUCCCGUACGGAACG [G39C C46U] | 0.98 |
| GUUCCGUUGGCGUAAUGGUAACGCGUCUCCCUCCUAAGCAGAAGACUGAGGGUUCGAGUCCCGUACGGAACG [G39C C49A] | 0.664 |
| GUUCCGUUGGCGUAAUGGUAACGCGUCUCCCUCCUAAGCAGAAGACUGGCGGUUCGAGUCCCGUACGGAACG [G39C C49G G50C] | ≤ 0.5 |
| GUUCCGUUGGCGUAAUGGUAACGCGUCUCCCUCCUAAGCAGAAGACUGCGGGUUAGAGUCCCGUACGGAACG [G39C C55A] | 0.643 |
| GUUCCGUUGGCGUAAUGGUAACGCGUCUCCCUCCUAAGCAGAAGACUGCGGGUUCGAGUCCUGUACGGAACG [G39C C62U] | 0.776 |
| GUUCCGUUGGCGUAAUGGUAACGCGUCUCCCUCCUAAGCAGAAGACUGCGGGUUCGAGUCCCGUAUGGAACG [G39C C66U] | 0.633 |
